Screens (PubChem)
M5 antag: blocks acetylcholine activation of human M5 receptor; CHO-hM5 cells, Fluo-8 calcium fluorescence, ACh EC80; inhibition, % at 3 µM; actives 0.59% (n = 360,000);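 active = inhibition above a per-plate cutoff, the mean of that plate's test compounds plus 3 SD, cut at about 27% in these data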;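 note: 0% = acetylcholine EC80 with DMSO and 100% = DMSO without agonist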
Target sequence (P08912 whole entry, looked up): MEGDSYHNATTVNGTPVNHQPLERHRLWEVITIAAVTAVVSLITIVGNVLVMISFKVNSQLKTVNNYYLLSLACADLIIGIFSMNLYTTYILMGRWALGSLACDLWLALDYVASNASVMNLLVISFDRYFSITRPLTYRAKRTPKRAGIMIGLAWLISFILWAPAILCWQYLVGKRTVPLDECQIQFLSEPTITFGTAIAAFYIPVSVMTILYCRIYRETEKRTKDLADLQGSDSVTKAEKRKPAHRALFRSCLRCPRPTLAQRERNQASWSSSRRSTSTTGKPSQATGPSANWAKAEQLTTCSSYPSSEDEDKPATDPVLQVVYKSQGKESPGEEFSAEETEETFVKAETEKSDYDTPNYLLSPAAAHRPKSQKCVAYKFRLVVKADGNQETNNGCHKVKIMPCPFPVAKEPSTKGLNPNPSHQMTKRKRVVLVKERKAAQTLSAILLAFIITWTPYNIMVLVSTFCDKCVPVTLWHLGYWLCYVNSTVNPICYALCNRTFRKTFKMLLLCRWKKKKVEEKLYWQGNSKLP
M5 PAM: potentiates acetylcholine response at human M5 receptor. P08912. CHO-K1 hM5, Fluo-8 calcium, ACh EC20 PAM; 0% = ACh EC20, 100% = ACh EC100. activation, % at 3 µM. actives 0.3% (n = 360,000). AID 624038;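 active = activation above the run cutoff, the mean activation of all test compounds plus 3 SD, cut at about 18% in these data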
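Assay system: CHO-K1 hM5 cells. Also added: acetylcholine at EC20 concentration, added after compound. Dosing: 3 µM, single dose. Times: compound preincubation 140 s before EC20 acetylcholine addition. Signal: Fluo-8 calcium fluorescence. Measure: % activation relative to EC20 and EC100 ACh responses. Repeats: singlicate, one well per test compound.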
M4 ag: agonists of human muscarinic M4 receptor (CHRM4); P08173; CHO-K1 hM4/Gqi5, Fluo-8 calcium fluorescence; vehicle 0%, full acetylcholine response 100%; actives 0.14% (n = 360,000); activation, % at 3 µM;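 active = activation above the run mean over all test wells plus 3 SD, cut at about 32% in these data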;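 note: peak over basal fluorescence ratio per well then scaled between controls; 0% = DMSO wells and 100% = acetylcholine at EC100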
M4 antag: CHRM4 antagonism in calcium assay | CHO-hM4 cells, ACh EC80, Fluo-8 calcium fluorescence | actives 0.73% (n = 360,000) | P08173 | inhibition, % at 3 µM;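 active = inhibition above its plate's cutoff, the mean inhibition of sample wells plus 3 SD, cut at about 27% in these data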;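 note: 0% = acetylcholine EC80 with DMSO and 100% = DMSO without agonist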
CHRM5 agonist: agonists of human muscarinic M5 receptor (CHRM5); P08912; CHO-K1 hM5 cells, Fluo-8 calcium fluorescence; 0% DMSO wells, 100% maximal acetylcholine response; activation, % at 3 µM; actives 0.19% (n = 360,000);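 active = activation above the run's mean over test compounds plus 3 SD, cut at about 23% in these data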;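 note: signal is peak over basal fluorescence ratio across the kinetic read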
CHRM4 PAM: positive allosteric modulators of human muscarinic M4 receptor; actives 0.4% (n = 360,000); P08173; CHO-K1 hM4/Gqi5, Fluo-8 calcium fluorescence, ACh EC20; 0% = ACh EC20, 100% = maximal ACh; activation, % at 3 µM;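 active = activation above its plate's cutoff, the mean activation of sample wells plus 3 SD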
* marks the source's active call; other numbers are inactive results. A selection: hits, their analogues and other compounds. The true share with any hit is near 1.8%.

How did CC(O)[C@H]1CNC(=O)C(=O)N1CCc1cc(C(F)(F)F)cc(C(F)(F)F)c1 (stereo partly specified) do in these assays?
M5 antag: 42.5*; M5 PAM: -17.4; M4 ag: 0.9; M4 antag: -2.5; CHRM5 agonist: -5.3; CHRM4 PAM: 2.6

How did C/C(CC1CC2=C(CC1(C)C)C(C)(C)CCC2)=N\NC(N)=S (stereo unspecified) do in these assays?
M5 antag: 0.0; M5 PAM: 2.2; M4 ag: 0.8; M4 antag: 5.3; CHRM5 agonist: 3.6; CHRM4 PAM: 42.9*

How did N#Cc1ccc(OCC(O)CN2CCN(C(c3ccccc3)c3ccccc3)CC2)cc1 (stereo unspecified) do in these assays?
M5 antag: 37.2*; M5 PAM: -17.6; M4 ag: 0.4; M4 antag: 32.4*; CHRM5 agonist: -6.1; CHRM4 PAM: -19.4

What do the screens show for `CCCN1CCC(=O)N(CCSc2ccc(C)cc2)CC1`?
M5 antag: -3.0; M5 PAM: 8.8; M4 ag: 1.2; M4 antag: 4.8; CHRM5 agonist: -4.0; CHRM4 PAM: 4.1

What do the screens show for `COc1ccc(C2=Nn3c(nnc3-c3ccccc3OC)SC2)cc1OC1CCOC1` (stereo unspecified)?
M5 antag: 9.8; M5 PAM: -14.5; M4 ag: 0.7; M4 antag: -1.5; CHRM5 agonist: -3.8; CHRM4 PAM: -0.5

What do the screens show for `C[C@H](CO)N1C[C@H](C)[C@H](CN(C)C(=O)c2ccccc2)Oc2cc(Br)ccc2S1(=O)=O`?
M5 antag: 4.4; M5 PAM: -4.0; M4 ag: 2.5; M4 antag: -5.8; CHRM5 agonist: 1.6; CHRM4 PAM: 9.4

How did COC1=C(OC)c2ccccc2C(C(=O)O)N/C1=C(/C)Nc1ccncc1 (stereo unspecified) do in these assays?
M5 antag: -0.3; M5 PAM: -0.3; M4 ag: 0.9; M4 antag: 28.8*; CHRM5 agonist: -2.3; CHRM4 PAM: -4.2

How did CCCCN(C(=O)c1cccc(S(=O)(=O)N(CC)c2ccccc2)c1)c1c(N)n(CC(C)C)c(=O)[nH]c1=O do in these assays?
M5 antag: 15.1; M5 PAM: -7.0; M4 ag: 0.2; M4 antag: 4.9; CHRM5 agonist: 0.8; CHRM4 PAM: -1.6

How did Cc1cc(C(C)(C)CC(C)(C)C)ccc1OCCOCC[N+](C)(C)Cc1ccccc1 do in these assays?
M5 antag: 7.4; M5 PAM: -14.7; M4 ag: 0.2; M4 antag: 27.2*; CHRM5 agonist: -2.2; CHRM4 PAM: -14.4

Results for CCCC(=O)N1CCN(c2nc3ccc(CC)cc3s2)CC1 ?
M5 antag: -7.1; M5 PAM: 1.2; M4 ag: 5.3; M4 antag: -0.3; CHRM5 agonist: -1.0; CHRM4 PAM: 14.8

What do the screens show for `Cc1cccc(NC(=O)CC2NC3CCCCC3NC2=O)c1` (stereo unspecified)?
M5 antag: -5.4; M5 PAM: 24.1*; M4 ag: 0.1; M4 antag: 8.5; CHRM5 agonist: -8.0; CHRM4 PAM: 0.8

What do the screens show for `CCN(CC)CCOC(=O)C1(C2CCCCC2)CCCCC1`?
M5 antag: 98.9*; M5 PAM: -19.1; M4 ag: 2.4; M4 antag: 98.5*; CHRM5 agonist: -1.5; CHRM4 PAM: -16.4

What do the screens show for `Nc1ccc2nc(CCc3ccccc3)[nH]c2c1`?
M5 antag: 5.3; M5 PAM: -6.3; M4 ag: 6.1; M4 antag: -6.4; CHRM5 agonist: -1.7; CHRM4 PAM: 3.5

Results for Nc1c(C(=O)Nc2nccs2)sc2nc(-c3cccs3)cc(C(F)(F)F)c12 ?
M5 antag: 34.5*; M5 PAM: -11.5; M4 ag: 20.6; M4 antag: 22.2; CHRM5 agonist: 22.0; CHRM4 PAM: -17.1

What do the screens show for `Cc1ccc(OCCCCNC(C)(C)C)c([N+](=O)[O-])c1`?
M5 antag: 27.1*; M5 PAM: -10.4; M4 ag: 3.1; M4 antag: -2.6; CHRM5 agonist: -5.2; CHRM4 PAM: 13.1

Results for O=C(CSC1=Nc2ccccc2C2CC=NN12)Nc1ccc2c(c1)OCO2 (stereo unspecified) ?
M5 antag: 9.3; M5 PAM: 0.2; M4 ag: 0.3; M4 antag: 9.8; CHRM5 agonist: 1.3; CHRM4 PAM: -6.9

Results for Cc1ccc(CN2CCNC2=O)cc1 ?
M5 antag: 0.2; M5 PAM: 8.4; M4 ag: 1.1; M4 antag: -9.3; CHRM5 agonist: -3.9; CHRM4 PAM: 34.0*

How did CC(C)(C)C(=O)Nc1ccc(Cc2ccncc2)cc1 do in these assays?
M5 antag: 2.5; M5 PAM: -2.1; M4 ag: 0.4; M4 antag: 10.9; CHRM5 agonist: 0.8; CHRM4 PAM: -0.8

What do the screens show for `COc1ccccc1-c1nnc(Nc2nc3c(OC)cccc3s2)o1`?
M5 antag: 24.4; M5 PAM: -3.4; M4 ag: 3.2; M4 antag: 34.5*; CHRM5 agonist: 0.8; CHRM4 PAM: -6.0

How did COc1cccc(C2CCCCN(C)C2=O)c1 (stereo unspecified) do in these assays?
M5 antag: -13.2; M5 PAM: 9.1; M4 ag: -0.1; M4 antag: -16.9; CHRM5 agonist: -1.5; CHRM4 PAM: -3.8

How did O=C(O)c1cc(N/N=C/C=C/c2ccccc2[N+](=O)[O-])ccc1Cl do in these assays?
M5 antag: 0.7; M5 PAM: 6.1; M4 ag: -0.3; M4 antag: 1.3; CHRM5 agonist: 0.1; CHRM4 PAM: 2.2

Results for COc1ccc(C2C(C(=O)N3CCN(c4ccccc4)CC3)c3ccccc3C(=O)N2C)cc1 (stereo unspecified) ?
M5 antag: 6.2; M5 PAM: -10.2; M4 ag: 6.5; M4 antag: -1.8; CHRM5 agonist: 3.9; CHRM4 PAM: -8.1

What do the screens show for `CCc1ccc(/C=N/n2c(C)cc(C)c(C#N)c2=O)cc1`?
M5 antag: 10.5; M5 PAM: -3.9; M4 ag: 1.4; M4 antag: -9.5; CHRM5 agonist: -1.8; CHRM4 PAM: 8.3

What do the screens show for `Cn1cnc([N+](=O)[O-])c1Sc1nc(N)nc2c1ncn2C1OC(CO)C(O)C1O` (stereo unspecified)?
M5 antag: 4.4; M5 PAM: -4.1; M4 ag: 0.4; M4 antag: 2.0; CHRM5 agonist: 5.2; CHRM4 PAM: -2.2

What do the screens show for `CC1CC(NS(=O)(=O)c2cc3c4c(c2)CCN4C(=O)CC3)CC(C)(C)C1` (stereo unspecified)?
M5 antag: 7.8; M5 PAM: -7.9; M4 ag: 2.5; M4 antag: -11.6; CHRM5 agonist: -4.2; CHRM4 PAM: 7.1

What do the screens show for `CCCOc1ccc(CSc2nc3ccccc3[nH]2)cc1`?
M5 antag: 41.6*; M5 PAM: -21.2; M4 ag: 8.2; M4 antag: 25.0; CHRM5 agonist: 2.4; CHRM4 PAM: -7.0
